Assay outcomes deposited in PubChem by several laboratories.
The list is not random: actives were taken first. Their share in the collection is about 7.1%.
Cav3 T inh – inhibitors of human Cav3.2 T-type calcium channel. Cav3.2-expressing cells, Fluo-4 calcium fluorescence FDSS; hits give low values. B-score at 10 µM. 4% of 100,000 active. AID 449739;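 active means single-dose well whose peak fluorescence ratio is a statistical outlier from its plate by either plate-standardised score or position-corrected B-score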
Target sequence (O95180 whole entry, looked up): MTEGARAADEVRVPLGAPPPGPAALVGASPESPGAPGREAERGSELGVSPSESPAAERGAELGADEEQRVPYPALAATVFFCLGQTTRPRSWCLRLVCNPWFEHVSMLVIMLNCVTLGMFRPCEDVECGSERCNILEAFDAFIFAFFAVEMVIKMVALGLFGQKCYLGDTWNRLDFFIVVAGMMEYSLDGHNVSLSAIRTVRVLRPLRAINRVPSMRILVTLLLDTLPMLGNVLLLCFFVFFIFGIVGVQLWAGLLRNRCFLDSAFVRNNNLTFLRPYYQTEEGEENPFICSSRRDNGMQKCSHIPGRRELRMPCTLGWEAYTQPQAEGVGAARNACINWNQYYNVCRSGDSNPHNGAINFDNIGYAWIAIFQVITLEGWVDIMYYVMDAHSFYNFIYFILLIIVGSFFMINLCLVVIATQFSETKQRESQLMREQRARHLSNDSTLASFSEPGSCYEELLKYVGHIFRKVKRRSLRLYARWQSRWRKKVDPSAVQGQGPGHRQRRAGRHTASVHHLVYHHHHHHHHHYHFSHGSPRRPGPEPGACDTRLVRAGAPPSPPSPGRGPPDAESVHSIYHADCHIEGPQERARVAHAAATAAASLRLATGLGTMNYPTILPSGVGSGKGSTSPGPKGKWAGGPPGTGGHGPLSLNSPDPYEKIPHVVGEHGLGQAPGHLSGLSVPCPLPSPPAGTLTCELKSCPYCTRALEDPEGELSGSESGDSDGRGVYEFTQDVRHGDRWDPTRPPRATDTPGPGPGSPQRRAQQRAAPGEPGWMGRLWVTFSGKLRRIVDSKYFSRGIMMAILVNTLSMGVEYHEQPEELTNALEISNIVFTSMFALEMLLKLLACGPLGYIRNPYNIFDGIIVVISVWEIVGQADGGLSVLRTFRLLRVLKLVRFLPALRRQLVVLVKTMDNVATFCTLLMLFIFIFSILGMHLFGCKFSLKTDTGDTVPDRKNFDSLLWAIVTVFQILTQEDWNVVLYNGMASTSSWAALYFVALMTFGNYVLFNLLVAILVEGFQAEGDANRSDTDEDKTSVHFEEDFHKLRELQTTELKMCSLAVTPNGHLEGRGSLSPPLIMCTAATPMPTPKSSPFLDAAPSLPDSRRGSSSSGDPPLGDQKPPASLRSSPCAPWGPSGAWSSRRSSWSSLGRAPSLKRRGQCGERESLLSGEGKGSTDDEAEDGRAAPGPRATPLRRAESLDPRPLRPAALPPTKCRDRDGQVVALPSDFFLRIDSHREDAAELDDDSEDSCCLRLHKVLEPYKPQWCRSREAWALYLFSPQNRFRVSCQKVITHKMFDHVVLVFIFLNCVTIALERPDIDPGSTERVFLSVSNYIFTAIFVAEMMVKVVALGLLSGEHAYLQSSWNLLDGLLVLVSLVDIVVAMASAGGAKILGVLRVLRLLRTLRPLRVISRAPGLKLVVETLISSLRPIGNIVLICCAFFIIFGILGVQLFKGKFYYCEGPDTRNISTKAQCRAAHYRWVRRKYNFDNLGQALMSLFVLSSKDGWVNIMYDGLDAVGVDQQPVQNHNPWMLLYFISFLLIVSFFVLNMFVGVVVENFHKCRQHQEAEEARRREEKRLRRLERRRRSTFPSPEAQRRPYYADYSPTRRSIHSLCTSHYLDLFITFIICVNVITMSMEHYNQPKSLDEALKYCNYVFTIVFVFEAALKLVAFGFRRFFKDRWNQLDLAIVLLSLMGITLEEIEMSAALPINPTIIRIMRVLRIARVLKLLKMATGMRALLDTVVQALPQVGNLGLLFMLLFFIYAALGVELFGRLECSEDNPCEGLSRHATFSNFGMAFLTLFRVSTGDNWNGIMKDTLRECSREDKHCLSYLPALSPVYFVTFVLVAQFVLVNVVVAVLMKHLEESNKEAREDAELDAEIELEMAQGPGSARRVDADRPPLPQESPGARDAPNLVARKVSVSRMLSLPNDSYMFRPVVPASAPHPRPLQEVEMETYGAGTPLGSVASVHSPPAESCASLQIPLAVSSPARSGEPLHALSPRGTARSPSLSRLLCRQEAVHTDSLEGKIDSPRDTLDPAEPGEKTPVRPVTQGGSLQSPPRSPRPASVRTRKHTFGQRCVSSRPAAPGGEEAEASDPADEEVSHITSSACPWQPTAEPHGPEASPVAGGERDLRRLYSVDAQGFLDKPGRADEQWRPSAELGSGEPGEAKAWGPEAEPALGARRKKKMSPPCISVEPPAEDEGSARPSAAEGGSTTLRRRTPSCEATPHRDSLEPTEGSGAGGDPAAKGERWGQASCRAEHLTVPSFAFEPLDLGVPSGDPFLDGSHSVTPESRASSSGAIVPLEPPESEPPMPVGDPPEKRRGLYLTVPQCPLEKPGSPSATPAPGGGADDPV
Lung fibro prol – blocks proliferation of human lung fibroblasts; LL 47 human lung fibroblast viability, ATP luminescence; hits give low values; viability, % at 10 µM; 1.1% of 85,000 active; AID 719;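 active means viability at or below 50% in the single dose screen; inactive means viability above 50%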;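 further: compound exposure lasted 72 h before the ATP readout; 100% = median luminescence of untreated cell-only wells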
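Test system: LL 47 human lung fibroblasts; Quantity: 1,150 cells/well; Buffer or medium: IMEM plus 15% FBS; Dosing: tenfold compound dosing solution, DMSO at 0.1%; Timing: overnight cell rest, 72 h compound treatment at 37 °C; Detection: ATP-based CellTiter-Glo luminescent readout; Read-out basis: viability percentage against median untreated-cell control; Controls: cell-only wells, no compound.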
HCT116 PTEN-null – PTEN-deleted cell growth suppression. HCT116 PTEN-null viability, CellTiter-Glo, 60 h; hits give low values. 1.2% of 140,000 active. viability, % at 10 µM;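 active means viability at or below a set limit, 4 SD under the median of all tested compounds, cut at about 3.7% in these data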;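 further: PTEN knockout HCT116 line with beta catenin targeted HCT116 as companion control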
H69AR growth 86K – blocks growth of human H69AR lung tumor cells; viability, % at 10 µM; AID 598; 6% of 85,000 active; H69AR lung tumor viability, ATP luminescence, 72 h; hits give low values;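 active means viability at or below 40%; inactive means viability above 40%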;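 further: multidrug resistant small cell line overexpressing MRP-1 efflux transporter; 100% = mean luminescence of untreated control wells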
bCat KO growth – beta-catenin-lacking colon tumor cell growth suppression; viability, % at 10 µM; AID 818; 1.5% of 140,000 active; HCT116 beta-catenin knockout viability, CellTiter-Glo, 60 h; hits give low values;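 active means viability at or under a set limit, the compound median less 4 SD, cut at about 6% in these data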;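 further: 0% = Hyamine 1622 control at 20 µM and 100% = untreated cell control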
HUVEC inhibit – inhibitors of human endothelial cell proliferation; HUVEC proliferation, CellTiter-Glo luminescence, 72 h; hits give low values; viability, % at 10 µM (by protocol); 1.1% of 86,000 active; AID 648;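 active means viability at or below 30%; inactive means viability above 30%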;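 further: 100% = median luminescence of DMSO-only cell control wells on each plate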
* marks the source's active call; other numbers are inactive results; . = not tested or not shown.

SMILES	Cav3 T inh	Lung fibro prol	HCT116 PTEN-null	H69AR growth 86K	bCat KO growth	HUVEC inhibit
CC1C/C(=N\NC(=S)NC(C)C)CC(C)(C)C1 (centres undefined)	-0.504	96.7	102.3	86.6	85.9	96.7
N#CC1=C(N)NC(SCC(=O)O)=C(C#N)C12CCCC2	.	98.7	102.1	88.0	100.7	102.7
COc1cccc(NC(=O)N2CCN(c3cccc(C)c3C)CC2)c1	-7*	.	70.2	.	80.5	.
CCOC(=O)c1c(NC(=O)CSc2nnc(CNc3ccc(F)cc3)o2)sc(C)c1C	-4.62*	91.7	90.0	85.2	89.4	75.7
O=C(O)CCC(=O)N1CCN(c2cccc(Cl)c2)CC1	0.29	100.8	91.1	96.0	99.9	98.9
Cc1ccc(S(=O)(=O)NC(CC(=O)n2nc(C)cc2C)c2ccccc2)cc1 (centres undefined)	-6.3*	.	106.2	.	102.5	.
Cc1sc2nc3c4ccccc4c(NCc4ccco4)nn3c(=O)c2c1C	1.75	92.5	60.5	34.0*	60.6	82.5
Cc1ccc(C)c(N2CCN(C(=O)c3ccc(NS(=O)(=O)c4c(C)noc4C)cc3)CC2)c1	-8.33*	.	72.0	.	85.5	.
c1ccc2c(CSCCc3ccncc3)cccc2c1	-1.2	102.7	77.8	33.9*	71.8	85.3
Cc1nc2cc(N3CCOCC3)c(NC(=O)C3CC3)cc2c(=O)n1Cc1ccccc1	.	103.1	.	100.2	.	95.0
O=C(NC(C(=O)c1ccccc1)N1CCCCC1)c1ccccc1 (centres undefined)	-1.55	.	84.6	.	101.1	.
Cc1c(N=Cc2ccc(Br)s2)cccc1[N+](=O)[O-]	0.537	.	88.8	.	98.7	.
Cc1ccc(S(=O)(=O)/N=C2/NC(=O)/C(=C\c3ccco3)S2)cc1	.	.	103.2	.	90.8	.
CCCOc1cc(C)c(S(=O)(=O)n2ccc(C)n2)cc1C	-3.82*	88.4	70.8	74.7	63.2	109.3
N#CC1=C(SCC(=O)NC23CC4CC(CC(C4)C2)C3)NC(=O)C(C#N)C12CCCCC2 (centres undefined)	-3.21*	79.8	38.8	9.1*	50.5	56.2
COc1cccc(/C=N/Nc2snc(SC)c2C#N)c1O	.	67.6	25.7	19.9*	21.7	60.9
Nc1nnnn1/N=C/c1cccc(Oc2ccccc2)c1	-0.132	93.9	80.0	93.4	70.8	98.0
Cc1cc(C)c(S(=O)(=O)N2CCC(C(=O)NCc3ccco3)CC2)c(C)c1	-0.632	105.0	95.7	101.8	97.9	100.6
COC(=O)c1oc2c(c1C)C1(CCC2)SCCS1	-4.19	87.2	91.5	36.8*	88.3	87.7
Cc1ccc(N(CCCCN2C(=O)c3ccccc3C2=O)C(=O)c2cccs2)cc1	-5.82*	.	87.7	.	88.2	.
CN(C)c1ccc(N=C/C=C2/N(C)c3ccccc3C2(C)C)cc1	.	.	25.4	.	48.4	.
CCOc1ccc(-c2nc(N)ncc2-c2ccc(OC)cc2)c(O)c1	.	.	87.1	.	89.1	.
O=S(=O)(Nc1cccc2c1CCCC2)c1ccc(Cl)cc1	.	.	90.8	.	77.8	.
Cc1nnc(NC(=O)CSc2nnc(Cc3cccn3C)n2-c2cccc(C)c2C)s1	.	94.1	105.1	94.6	96.1	89.7
Cc1cccc(/C=c2\s/c(=C\C(=O)C(C)(C)C)[nH]c2=O)c1	-3.7	74.1	26.2	6.8*	28.7	60.6
SMILES	Cav3 T inh	Lung fibro prol	HCT116 PTEN-null	H69AR growth 86K	bCat KO growth	HUVEC inhibit
Cc1ccc2cc(C3C(C#N)=C(N)Oc4c3ccc3cccnc43)c(=O)[nH]c2c1 (centres undefined)	-0.324	50.6	92.9	37.0*	82.0	80.0
Cc1ccc(-c2[nH]nc(N)c2N=Nc2cccc(Cl)c2C)cc1	0.6	.	8.5	.	11.8	.
Cc1ccccc1NC(=O)CSc1nc(N)c2c3c(sc2n1)CSC(C)(C)C3	.	.	64.8	.	61.6	.
O=S(=O)(/N=C(/Nc1cccc2ccccc12)c1ccccc1)c1cccs1	-4.61*	.	69.3	.	83.3	.
O=C(Nc1ccc(Cl)cc1)N1CCCC1	0.526	96.6	113.7	88.9	100.5	107.0
CCOC(=O)N1CCC(=NNC(=O)c2ccccc2F)CC1	.	.	95.6	.	98.8	.
CCOc1ccccc1NC(=O)Cn1nnc(-c2ccc(OCC)c(OCC)c2)n1	.	72.8	2.8*	3.5*	2.0*	54.9
